Test results taken from ChEMBL document CHEMBL2016466, “Design, synthesis, and biological evaluation of new diaminoquinazolines as β-catenin/Tcf4 pathway inhibitors” (J Med Chem, 2012).

Legend:
[1] = test system: HCT-116; test: Growth inhibition of human HCT116 cells assessed as viable cells after 3 days using resazurin by […] assay; format: functional, cell-based; details: HCT-116, 72 h
Method in brief: (§1)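 Cells grown in RPMI 1640 + 10% FBS + penicillin/streptomycin, trypsinized and seeded at 2 × 10³ cells/well. Compound added 24 h later as a concentration curve starting at 10 μg/mL with nine further 2-fold dilutions. After 3 days of exposure, viability was read with CellTiter-Blue (resazurin to resorufin). IC50 is the average of three separate experiments.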

[2] = test system: SW480; test: Growth inhibition of human SW480 cells assessed as viable cells after 3 days using resazurin by […] assay; format: functional, cell-based; details: SW480, 72 h; method in brief: as §1
[3] = molecular target: TCF4/beta-catenin (Homo sapiens, UniProt P35222+Q9NQB0); test: Inhibition of beta-catenin/TCF4 pathway expressed in HCT116 cells containing delta45S mutant after 24 hrs by luciferase reporter gene assay; format: cell-based; details: hct-116
TCF4/beta-catenin, sequence (P35222 2-781 limits assumed, stated change not applied): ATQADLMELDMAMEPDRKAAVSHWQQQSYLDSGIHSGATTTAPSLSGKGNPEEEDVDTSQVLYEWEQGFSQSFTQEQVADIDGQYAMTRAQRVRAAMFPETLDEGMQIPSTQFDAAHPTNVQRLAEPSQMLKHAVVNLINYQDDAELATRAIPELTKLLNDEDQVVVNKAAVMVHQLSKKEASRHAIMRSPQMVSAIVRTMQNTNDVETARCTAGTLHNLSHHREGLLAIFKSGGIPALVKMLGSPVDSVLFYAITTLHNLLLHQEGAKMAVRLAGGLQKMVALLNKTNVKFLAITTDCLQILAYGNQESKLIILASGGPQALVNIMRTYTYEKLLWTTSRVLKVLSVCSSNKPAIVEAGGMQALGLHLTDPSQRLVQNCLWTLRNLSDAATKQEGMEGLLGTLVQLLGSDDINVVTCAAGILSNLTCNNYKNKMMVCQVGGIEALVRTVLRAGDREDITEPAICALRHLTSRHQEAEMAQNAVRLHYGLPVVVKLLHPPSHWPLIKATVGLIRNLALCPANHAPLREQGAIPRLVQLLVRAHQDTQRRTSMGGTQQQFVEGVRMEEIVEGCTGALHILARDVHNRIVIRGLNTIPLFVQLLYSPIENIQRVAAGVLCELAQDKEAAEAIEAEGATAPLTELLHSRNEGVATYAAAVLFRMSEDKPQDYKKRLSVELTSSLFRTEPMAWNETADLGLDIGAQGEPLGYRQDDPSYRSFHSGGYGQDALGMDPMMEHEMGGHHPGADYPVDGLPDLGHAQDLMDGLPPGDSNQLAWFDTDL
TCF4/beta-catenin, sequence (Q9NQB0 whole entry, stated change not applied): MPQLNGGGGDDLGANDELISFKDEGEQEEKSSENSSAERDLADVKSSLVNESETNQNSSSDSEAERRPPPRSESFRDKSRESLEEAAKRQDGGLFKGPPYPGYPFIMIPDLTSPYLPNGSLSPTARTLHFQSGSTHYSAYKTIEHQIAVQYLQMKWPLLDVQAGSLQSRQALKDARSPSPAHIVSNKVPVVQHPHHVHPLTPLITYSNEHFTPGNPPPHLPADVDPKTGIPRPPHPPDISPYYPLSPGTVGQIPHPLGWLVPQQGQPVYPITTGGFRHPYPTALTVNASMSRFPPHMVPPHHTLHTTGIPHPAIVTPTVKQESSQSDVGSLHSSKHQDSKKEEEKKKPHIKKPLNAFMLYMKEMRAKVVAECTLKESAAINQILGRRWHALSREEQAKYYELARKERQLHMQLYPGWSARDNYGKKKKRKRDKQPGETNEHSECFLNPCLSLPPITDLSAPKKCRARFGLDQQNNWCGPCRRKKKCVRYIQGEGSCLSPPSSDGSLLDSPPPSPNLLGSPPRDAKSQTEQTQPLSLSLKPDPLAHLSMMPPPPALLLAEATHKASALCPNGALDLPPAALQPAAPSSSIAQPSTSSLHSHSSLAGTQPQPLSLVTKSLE
Method in brief: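 HCT116 cells at 1 × 10⁴/well, cotransfected with 50 ng TOP-FLASH reporter (Tcf4 binding sites) and 50 ng pTK-β-gal as internal control. At 4 h post-transfection, fresh medium with compound at various concentrations was added. Firefly luciferase was read 24 h after compound addition, normalized to β-galactosidase and expressed as a percentage of control luciferase activity.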

[4] = test system: HCT-116; test: Growth inhibition of human HCT116 cells assessed as clonogenic growth after 9 days using crystal violet staining; format: functional, cell-based; details: HCT-116, 216 h
Method in brief: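 HCT116 cells in RPMI 1640 + 10% FBS + penicillin/streptomycin, plated at 300 cells/well in six-well plates 8 h before treatment with or without inhibitor (highest final concentration 1.5 μM). Incubated 9 days, then fixed with 10% acetic acid in methanol, stained with 0.05% crystal violet and colonies counted. IC50 is the average of three separate experiments.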

[5] = Ratio of IC50 for human HCT116 cells to IC50 for […]/TCF4 pathway expressed in HCT116 cells; format: cell-based; details: HCT-116
[6] = Solubility of the compound in water; format: physicochemical; details: buffer

Row | Structure (SMILES) | IC50 [1] [µM] | IC50 [2] [µM] | IC50 [3] [µM] | IC50 [4] [µM] | Ratio IC50 [5] | solubility [6]
1 | CNc1nc(NCc2ccc(NS(=O)(=O)c3ccc(F)cc3)cc2)c2ccccc2n1 | 5.3 | 4.8 |  |  |  | 
2 | Cc1ccc(S(=O)(=O)Nc2ccc(CNc3nc(N(C)C)nc4ccccc34)cc2)cc1 | 11 | 13 |  |  |  | 
3 | CCCNc1nc2ccccc2c(NCc2ccc(NC(=O)c3ccc(F)cc3)cc2)c1C#N | > 20 | > 20 |  |  |  | 
4 | O=C(Nc1ccc(F)cc1)c1ccc(CNc2nc(NC3CC3)nc3ccccc23)cc1 | 2.7 | 2.6 |  |  |  | 
5 | CN(C)CCCNc1nc(NCc2ccc(NC(=O)c3ccc(CN4CCN(C)CC4)cc3)cc2)c2ccccc2n1 | > 20 | > 20 |  |  |  | 
6 | Cc1ccc2nc(N(C)C)nc(NCc3ccc(C(=O)Nc4ccc(Cl)nc4)cc3)c2c1 | 1.3 | 1.1 | 2.5 |  |  | 
7 | Cc1ccc2nc(N(C)C)nc(NCc3ccc(C(=O)N[C@H]4C[C@@H]4c4ccccc4)cc3)c2c1 (relative stereo) | 1.3 | 2.4 | 3 |  |  | 
8 | O=S(=O)(Nc1ccc(CNc2nc(NC3CC3)nc3ccccc23)cc1)c1ccc(F)cc1 | 4.9 | 4.1 |  |  |  | 
9 | CCCNc1nc(NCc2ccc(C(=O)Nc3ccc(Cl)nc3)cc2)c2cc(C)ccc2n1 | 1.5 | 2.1 | 2.5 |  |  | 
10 | Cc1ccc2nc(N3CCNC(C)C3)nc(NCc3ccc(C(=O)NCc4ccc(F)cc4)cc3)c2c1 (racemic) | 2.9 | 1.4 |  |  |  | 
11 | CN1CCN(c2nc(NCc3ccc(NC(=O)c4ccncc4)cc3)c3ccccc3n2)CC1 | > 20 | > 20 |  |  |  | 
12 | Cc1ccc2nc(N(C)C)nc(NCc3ccc(C(=O)NCCc4ccc(F)cc4)cc3)c2c1 | 0.6 | 1.4 | 1.5 | 0.264 |  | 
13 | CC1CN(c2nc(NCc3ccc(C(=O)Nc4ccc(F)cc4)cc3)c3ccccc3n2)CCN1 (racemic) | 2.8 | 3.2 | > 5 |  |  | 
14 | Cc1ccc2nc(N3CCNC(C)C3)nc(NCc3ccc(C(=O)NC4CCN(Cc5ccc(F)cc5)CC4)cc3)c2c1 (racemic) | 2 | 1 | > 5 |  |  | 
15 | CCCNc1nc(NCc2ccc(C(=O)NCc3ccc(F)cc3)cc2)c2cc(C)ccc2n1 | 4.4 | 2.2 |  |  |  | 
16 | CNc1nc(NCc2ccc(NC(=O)c3ccc(F)cc3)cc2)c2ccccc2n1 | 1.6 | 2 | 3.5 |  | 2 | 
17 | CCCNc1nc(NCc2ccc(C(=O)NCCc3ccc(F)cc3)cc2)c2cc(C)ccc2n1 | 1.6 | 1.6 | 2 |  |  | 
18 | CCCNc1nc(NCc2ccc(C(=O)NC3CCN(C(=O)c4ccc(F)cc4)CC3)cc2)c2cc(C)ccc2n1 | 6.8 | 5.5 |  |  |  | 
19 | CN(C)CCCNc1nc(NCc2ccc(NC(=O)c3ccc(F)cc3)cc2)c2ccccc2n1 | 10 | 14 |  |  |  | 
20 | CN(C)c1nc(NCc2ccc(C(=O)N3CCC(C(=O)NCc4ccc(F)cc4)CC3)cc2)c2ccccc2n1 | 5.7 | 5.5 |  |  |  | 
21 | CN1CCN(c2nc(NCc3ccc(NC(=O)c4ccc(F)cc4)cc3)c3ccccc3n2)CC1 | 1.8 | 2.5 |  |  |  | 
22 | Cc1ccc(S(=O)(=O)Nc2ccc(CNc3nc(N4CCN(C)CC4)nc4ccccc34)cc2)cc1 | > 20 | > 20 |  |  |  | 
23 | CNc1nc(NCc2ccc(NS(=O)(=O)c3ccc(C)cc3)cc2)c2ccccc2n1 | 5.8 | 4.9 |  |  |  | 
24 | CNc1nc(NCc2ccc(NC(=O)c3ccc(CN4CCN(C)CC4)cc3)cc2)c2ccccc2n1 | 10 | 11 |  |  |  | 
25 | CNc1nc(NCc2ccc(NC(=O)c3ccc(F)cc3)cc2Cl)c2ccccc2n1 | 2 | 2.3 |  |  |  | 
26 | CN(C)c1nc(NCc2ccc(NC(=O)c3ccc(F)cc3)cc2)c2ccccc2n1 | 1.3 | 2.2 |  |  |  | 
27 | CNc1nc(NCc2ccc(C(=O)Nc3ccc(F)cc3)cc2)c2ccccc2n1 | 2.9 | 4.1 |  |  |  | 

Row | Structure (SMILES) | IC50 [1] [µM] | IC50 [2] [µM] | IC50 [3] [µM] | IC50 [4] [µM] | Ratio IC50 [5] | solubility [6]
28 | Cc1ccc2nc(N(C)C)nc(NCc3ccc(C(=O)NC4CCN(Cc5ccc(F)cc5)CC4)cc3)c2c1 | 0.8 | 1.1 | 2.5 | 0.313 |  | 
29 | CCCNc1nc(NCc2ccc(C(=O)N3CCC(C(=O)NCc4ccc(F)cc4)CC3)cc2)c2cc(C)ccc2n1 | 4.6 | 5.2 |  |  |  | 
30 | CCNc1nc(NCc2ccc(NC(=O)c3ccc(F)cc3)cc2Cl)c2ccccc2n1 | 1.5 | 1.6 |  |  |  | 
31 | CNc1nc(NCc2ccc(NC(=O)c3ccncc3)cc2)c2ccccc2n1 | > 20 | > 20 |  |  |  | 
32 | Cc1ccc2nc(N(C)C)nc(NCc3ccc(C(=O)NCc4ccc(F)cc4)cc3)c2c1 | 0.9 | 1.1 | 2 | 0.298 |  | 
33 | CNc1nc2ccccc2c(NCc2ccc(NC(=O)c3ccc(F)cc3)cc2)c1C#N | > 20 | > 20 |  |  |  | 
34 | CCNc1nc(NCc2ccc(C(=O)N[C@H]3C[C@@H]3c3ccccc3)cc2)c2cc(C)ccc2n1 (relative stereo) | 1.7 | 1.8 | 3.5 |  |  | 
35 | CNc1nc(NCc2ccc(C(=O)NC3CCN(Cc4ccc(F)cc4)CC3)cc2)c2cc(C)ccc2n1 | 1.2 | 1.3 | 3 |  |  | 
36 | CCNc1nc(NCc2ccc(C(=O)Nc3ccc(F)cc3)cc2)c2ccccc2n1 | 1.9 | 2.5 | 3.5 |  |  | 
37 | C=CCNc1nc(NCc2ccc(C(=O)Nc3ccc(F)cc3)cc2)c2ccccc2n1 | 14 | 11 |  |  |  | 
38 | CCCNc1nc(NCc2ccc(NC(=O)c3ccc(F)cc3)cc2)c2ccccc2n1 | 1.7 | 2 | 2.5 |  | 2 | 
39 | CCCNc1nc(NCc2ccc(C(=O)Nc3ccc(F)cc3)cc2)c2cc(C)ccc2n1 | 1.2 | 1.3 |  |  |  | soluble
40 | CCNc1nc(NCc2ccc(NC(=O)c3ccc(F)cc3)cc2)c2ccccc2n1 | 1.4 | 2.3 | 3 |  | 2 | 
41 | C=CCNc1nc(NCc2ccc(C(=O)Nc3ccc(F)cc3)cc2)c2cc(C)ccc2n1 | 13 | 10 |  |  |  | 
42 | CN(C)c1nc(NCc2ccc(NC(=O)c3ccncc3)cc2)c2ccccc2n1 | 15 | 11 |  |  |  | 
43 | CNc1nc(NCc2ccc(C(=O)NCCc3ccc(F)cc3)cc2)c2cc(C)ccc2n1 | 1.1 | 1.5 | 1 |  |  | 
44 | CNc1ncc(Br)c(NCc2ccc(NC(=O)c3ccc(F)cc3)cc2)n1 | > 20 | > 20 |  |  |  | 
45 | CCCCNc1nc(NCc2ccc(C(=O)Nc3ccc(F)cc3)cc2)c2ccccc2n1 | 1.4 | 1 | 1.5 | 0.381 |  | 
46 | CCCNc1nc(NCc2ccc(C(=O)N3CCC(C(=O)NCc4ccc(F)cc4)CC3)cc2)c2ccccc2n1 | 5.5 | 5.7 |  |  |  | 
47 | CCNc1ncc(C)c(NCc2ccc(NC(=O)c3ccc(F)cc3)cc2)n1 | > 20 | > 20 |  |  |  | 
48 | CN(C)c1nc(NCc2ccc(C(=O)Nc3ccc(F)cc3)cc2)c2ccccc2n1 | 1.9 | 2.6 | 3 |  |  | 
49 | CNc1ncc(C)c(NCc2ccc(NC(=O)c3ccc(F)cc3)cc2)n1 | > 20 | > 20 |  |  |  | 
50 | C=CCNc1nc(NCc2ccc(C(=O)NC3CCN(C(=O)c4ccc(F)cc4)CC3)cc2)c2cc(C)ccc2n1 | 6.9 | 5.2 |  |  |  | 
51 | CCCNc1nc(NCc2ccc(C(=O)Nc3ccc(F)cc3)cc2)c2ccccc2n1 | 1.5 | 1.6 | 3 | 0.684 |  | 
52 | CCCNc1nc(NCc2ccc(C(=O)NC3CCN(Cc4ccc(F)cc4)CC3)cc2)c2cc(C)ccc2n1 | 1.6 | 1.1 | 3 |  |  | 
53 | Cc1ccc2nc(N(C)C)nc(NCc3ccc(C(=O)N4CCC(C(=O)NCc5ccc(F)cc5)CC4)cc3)c2c1 | 5.6 | 5.6 |  |  |  | 
